Measured values: ChEMBL document CHEMBL2203111, “An Hsp90 modulator that exhibits a unique mechanistic profile” (Bioorg Med Chem Lett, 2012)
pIC50: −log10 of the molar value. Activity calls are given as the source filed them. The calls are words filed in the database; no cut-off is given here. *1 amine or outer side, *2 acyl side, *3 side chain or, on linkers, in order; H or OH if unused. Where a SMILES comes first, the peptide text is derived from it. [ ]: non-standard residue; d: D form. X1 = O=C([C@H](N[*:1])[C@H](OCc1ccccc1)c1ccccc1)[*:2]; NMeV = CN[C@H](C(=O)O)C(C)C

Columns and labels:
[1] = system: HCT-116; assay: Binding affinity to beta tubulin in human HCT116 cell lysates at 0.6 uM after 1 hr using coomassie blue staining by SDS-PAGE based pull down assay; format: cell-free
In short: (§1)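 Biotinylated probe incubated with HCT116 cell lysate; neutravidin-agarose beads added to capture probe with bound proteins, beads washed ten times, proteins eluted in sample buffer and resolved by gel/Western blot. Controls: PEGylated biotin linker alone and DMSO.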

[2] = target: T1, Heat shock protein HSP90 (Homo sapiens) (UniProt P07900+P08238); assay: Binding affinity to HSP90 in human HCT116 cell lysates at 0.6 uM after 1 hr using coomassie blue staining by SDS-PAGE based pull down assay; format: protein assay; settings: HCT-116; in short: as §1
[3] = system: HCT-116; assay: Binding affinity to actin in human HCT116 cell lysates at 0.6 uM after 1 hr using coomassie blue staining by SDS-PAGE based pull down assay; format: cell-free; in short: as §1
[4] = target: Glyceraldehyde-3-phosphate dehydrogenase (Homo sapiens) (UniProt P04406); assay: Binding affinity to glyceraldehyde-3-phosphate dehydrogenase in human HCT116 cell lysates at 0.6 uM after 1 hr using coomassie blue staining by SDS-PAGE based pull down assay; settings: HCT-116; in short: as §1
Sequence of Glyceraldehyde-3-phosphate dehydrogenase (Homo sapiens) (P04406 2-335 limits assumed): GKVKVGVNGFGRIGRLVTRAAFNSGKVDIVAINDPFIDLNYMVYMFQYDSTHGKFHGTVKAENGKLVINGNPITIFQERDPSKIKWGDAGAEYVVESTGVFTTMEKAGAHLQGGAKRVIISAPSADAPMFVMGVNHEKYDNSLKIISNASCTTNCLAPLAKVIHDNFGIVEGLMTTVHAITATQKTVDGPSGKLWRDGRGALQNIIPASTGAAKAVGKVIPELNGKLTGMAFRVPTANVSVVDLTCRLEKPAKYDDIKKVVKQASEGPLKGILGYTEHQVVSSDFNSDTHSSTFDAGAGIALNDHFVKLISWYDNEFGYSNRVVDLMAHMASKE

[5] = target: Myosin-9 (Homo sapiens) (UniProt P35579); assay: Binding affinity to myosin-9 in human HCT116 cell lysates at 0.6 uM after 1 hr using coomassie blue staining by SDS-PAGE based pull down assay; settings: HCT-116; in short: as §1
Sequence of Myosin-9 (Homo sapiens) (P35579 whole entry): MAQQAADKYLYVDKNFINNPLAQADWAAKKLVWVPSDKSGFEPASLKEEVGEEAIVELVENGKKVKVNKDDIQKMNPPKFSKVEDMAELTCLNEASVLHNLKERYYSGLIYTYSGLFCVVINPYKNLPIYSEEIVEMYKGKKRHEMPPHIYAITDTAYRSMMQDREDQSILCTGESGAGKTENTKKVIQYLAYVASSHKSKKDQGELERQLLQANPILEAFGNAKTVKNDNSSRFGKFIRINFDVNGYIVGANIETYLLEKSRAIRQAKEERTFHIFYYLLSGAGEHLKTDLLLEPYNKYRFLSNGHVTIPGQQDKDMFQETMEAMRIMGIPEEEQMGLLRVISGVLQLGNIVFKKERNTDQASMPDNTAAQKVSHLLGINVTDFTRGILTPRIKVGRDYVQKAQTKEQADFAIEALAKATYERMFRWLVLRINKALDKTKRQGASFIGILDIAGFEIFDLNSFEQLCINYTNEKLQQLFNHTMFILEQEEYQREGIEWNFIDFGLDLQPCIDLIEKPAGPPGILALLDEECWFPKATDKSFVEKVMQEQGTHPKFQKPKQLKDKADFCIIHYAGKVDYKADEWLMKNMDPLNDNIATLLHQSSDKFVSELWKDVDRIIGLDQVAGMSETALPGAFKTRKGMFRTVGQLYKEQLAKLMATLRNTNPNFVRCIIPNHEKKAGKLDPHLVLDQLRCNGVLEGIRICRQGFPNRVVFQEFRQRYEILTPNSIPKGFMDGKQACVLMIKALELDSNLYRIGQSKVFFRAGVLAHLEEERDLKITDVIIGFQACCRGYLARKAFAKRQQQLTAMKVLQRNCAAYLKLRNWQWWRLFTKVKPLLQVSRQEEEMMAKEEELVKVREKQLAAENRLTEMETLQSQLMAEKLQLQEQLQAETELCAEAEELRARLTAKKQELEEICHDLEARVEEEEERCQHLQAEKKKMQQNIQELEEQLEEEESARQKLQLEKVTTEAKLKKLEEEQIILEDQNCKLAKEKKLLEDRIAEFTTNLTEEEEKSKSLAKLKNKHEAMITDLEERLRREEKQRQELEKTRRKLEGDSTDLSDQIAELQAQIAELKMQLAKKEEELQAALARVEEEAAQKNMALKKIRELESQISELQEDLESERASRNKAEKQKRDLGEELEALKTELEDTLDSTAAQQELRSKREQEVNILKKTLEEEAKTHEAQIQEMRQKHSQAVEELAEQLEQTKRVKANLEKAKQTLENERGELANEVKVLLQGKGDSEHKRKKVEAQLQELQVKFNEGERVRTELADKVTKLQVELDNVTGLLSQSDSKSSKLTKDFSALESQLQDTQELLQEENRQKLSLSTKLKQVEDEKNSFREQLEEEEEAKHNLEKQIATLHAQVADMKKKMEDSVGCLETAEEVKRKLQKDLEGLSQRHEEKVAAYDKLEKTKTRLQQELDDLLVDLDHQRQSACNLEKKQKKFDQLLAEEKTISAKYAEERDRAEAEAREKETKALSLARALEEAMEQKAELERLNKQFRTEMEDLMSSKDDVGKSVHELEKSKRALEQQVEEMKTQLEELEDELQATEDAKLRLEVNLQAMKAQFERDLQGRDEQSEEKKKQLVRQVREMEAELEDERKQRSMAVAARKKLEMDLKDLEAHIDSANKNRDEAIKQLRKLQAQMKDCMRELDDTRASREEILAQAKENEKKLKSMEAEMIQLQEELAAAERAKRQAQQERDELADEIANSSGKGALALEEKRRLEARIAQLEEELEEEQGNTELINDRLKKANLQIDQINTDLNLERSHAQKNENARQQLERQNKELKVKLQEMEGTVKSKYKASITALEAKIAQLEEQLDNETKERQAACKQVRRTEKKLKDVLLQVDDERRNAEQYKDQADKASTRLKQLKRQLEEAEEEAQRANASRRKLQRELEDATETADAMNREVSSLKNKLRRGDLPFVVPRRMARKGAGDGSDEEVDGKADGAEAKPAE

[6] = target: T1, Heat shock protein HSP90 (Homo sapiens); assay: Binding affinity to HSP90 in human HCT116 cell lysates at 0.6 uM after 1 hr by Western blot based pull down assay; format: protein assay; settings: HCT-116; in short: as §1
[7] = system: HCT-116; assay: Induction of apoptosis in human HCT116 cells assessed as PARP cleavage at 50 uM after 24 hrs by Western blotting analysis; format: functional
In short: (§2)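 HCT116 cells treated 24 hrs with compound at 0–50 µM; cell lysates analyzed by Western blot for full-length PARP (~113 kDa) and cleaved fragments, full-length PARP quantified relative to untreated cells.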

[8] = Inhibition of binding of recombinant HSP90 to his-tagged Akt up to 10 uM by Western blotting analysis
[9] = target: T1, Heat shock protein HSP90 (Homo sapiens); assay: Binding affinity to HSP90 in human HCT116 cells assessed as increase in staining intensity in cytosol at 5 uM after 72 hrs by immunofluorescence staining analysis; format: cell-based; settings: HCT-116
In short: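 HCT116 colon cancer cells treated 72 hours (DMSO as vehicle control, 17-AAG as reference Hsp90 inhibitor); Hsp90 visualized by immunofluorescence with a polyclonal anti-Hsp90 antibody, cytosolic staining intensity compared with DMSO-treated cells.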

[10] = Competitive binding affinity to N-middle domain of HSP90 expressed in BL21(DE)3 Escherichia coli cells after 1 hr by immunoblotting analysis in the presence of 2-chlorobenzyl 4-((2R,5S,8S,11S,14R)-11,14-dibenzyl-8-isobutyl-5-isopropyl-13-methyl-3,6,9,12,15-pentaoxo-1,4,7,10,13-pentaazacyclopentadecan-2-yl)butylcarbamate
[11] = system: HCT-116; assay: Induction of apoptosis in human HCT116 cells assessed as PARP cleavage after 24 hrs by Western blotting analysis; format: functional, cell-based; in short: as §2
[12] = Inhibition of binding of recombinant HSP90 to his-tagged HER2 up to 10 uM by Western blotting analysis
[13] = Binding affinity to N-middle domain of HSP90 expressed in BL21(DE)3 Escherichia coli cells at 5 uM after 2 hrs by Western blotting method based pull down assay

| Structure (SMILES) | Activity [1] | Activity [2] | Activity [3] | Activity [4] | Activity [5] | Activity [6] | Activity [7] | inhibition [8] | Activity [9] | pIC50 [10] | Activity [11] | inhibition [12] | Activity [13] |
| --- | --- | --- | --- | --- | --- | --- | --- | --- | --- | --- | --- | --- | --- |
| CC(C)[C@@H]1NC(=O)[C@@H](CCCCNC(=O)OCc2ccccc2Cl)NC(=O)[C@@H](Cc2ccccc2)N(C)C(=O)[C@H](Cc2ccccc2)NC(=O)[C@H](CCCCNC(=O)CCOCCOCCOCCOCCNC(=O)CCCC[C@@H]2SC[C@@H]3NC(=O)N[C@@H]32)NC1=O | inactive | inactive | inactive | inactive | inactive | inactive |  |  |  |  |  |  |  |
| CC(C)C[C@@H]1NC(=O)[C@H](C(C)C)NC(=O)[C@@H](CCCCNC(=O)OCc2ccccc2Cl)NC(=O)[C@@H](Cc2ccccc2)N(C)C(=O)[C@H](Cc2ccccc2)NC1=O |  |  |  |  |  |  | 48% | inactive | Active | 5.21 | Dose-dependent effect | inactive |  |
| CC(C)C[C@@H]1NC(=O)[C@H](CCCCNC(=O)CCOCCOCCOCCOCCNC(=O)CCCC[C@@H]2SC[C@@H]3NC(=O)N[C@@H]32)NC(=O)[C@@H](CCCCNC(=O)OCc2ccccc2Cl)NC(=O)[C@@H](Cc2ccccc2)N(C)C(=O)[C@H](Cc2ccccc2)NC1=O | Active | Active | Active | Active | Active | Active |  |  |  |  |  |  | Active |
| CC(C)C[C@@H]1NC(=O)[C@H](C(C)C)N(C)C(=O)[C@@H](CC(C)C)NC(=O)[C@@H](Cc2ccccc2)NC(=O)[C@@H]([C@H](OCc2ccccc2)c2ccccc2)NC1=O (cyclo(L[X1][dF][dL][NMeV])) |  |  |  |  |  |  |  |  | Active | 5.72 |  |  |  |
